CHOP UPR activ – activators of apoptotic arm of unfolded protein response (CHOP); CHO-CHOP luciferase reporter, UPR activation, luminescence; percent of tunicamycin response over DMSO baseline; activation, % at 10 µM; 330,000 tested, 0.34% active;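 active means at 10 µM dose, activation of 40% or more, normalized to positive control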;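 further: 100% = tunicamycin at 10 µg/mL and 0% = DMSO alone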
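System: CHO CHOP reporter cells. Amount: 500 cells per well. Buffer or medium: F12 medium, 10% FBS. Compound dosing: one dose, 10 µM in 0.5% DMSO. Incubation: 6 h compound exposure at 37 °C after overnight seeding. Technique: Steady-Glo luciferase luminescence. Benchmarks: tunicamycin and DMSO controls.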
VLA-4 inh – inhibition in a human VLA-4 binding assay. P13612. VLA-4 expressing cells, ligand binding flow cytometry. inhibition, % (about 7 µM as worked out from the volumes in the protocol). 330,000 tested, 0.2% active; in the data active means inhibition above about 50%
CHOP inhibitor – inhibitors of CHOP induction in ER stress response. inhibition, % at 10 µM. AID 2732. 220,000 tested, 3.8% active. CHO-K1 CHOP-promoter luciferase, tunicamycin-induced, 15-18 h;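 active means compounds that reduced the stress-induced luciferase reporter signal by more than about 70% of percent inhibition, limit read from the data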;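 further: 0% = tunicamycin plus vehicle and 100% = wells without tunicamycin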
UPR XBP1 act – adaptive UPR (XBP1) activation; 330,000 tested, 0.33% active; CHO-XBP1 luciferase reporter, IRE1-XBP1 UPR activation, luminescence; percent of tunicamycin response, DMSO as zero; activation, % at 20 µM; AID 463104;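 active means versus positive control, 20 µM dose yields 30% or more activation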;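 further: 100% = tunicamycin at 10 µg/mL and 0% = DMSO only wells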
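Material: IRE1-XBP1 luciferase reporter CHO line / Quantity: one thousand reporter cells per well / Buffer or medium: F12 with 10% serum / Compound: 20 µM single concentration, DMSO 1% / Times: 6 h treatment, 37 °C / Detection: Steady-Glo luciferase glow luminescence, 10 min after reagent addition / Benchmarks: tunicamycin high, DMSO low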
B2AR ag – human beta-2 adrenergic receptor agonism by FAP. Am2.2-beta2AR cells, FAP receptor internalization, flow cytometry. response, % (no concentration beside the values). 340,000 tested, 0.43% active. AID 504454;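 active means response above a set limit, near 3 SD of response in nonfluorescent compounds, cut at about 42% in these data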
Starred values were filed as active, the others as inactive; nt = no result given. This excerpt belongs to a sample that is enriched for hits.

SMILES	CHOP UPR activ	VLA-4 inh	CHOP inhibitor	UPR XBP1 act	B2AR ag
Brc1ccc2ncnc(NCc3ccccc3)c2c1	0	0	87*	-1	-5
COc1ccccc1OCc1nnc(SCC(=O)Nc2ccc(N3CCOCC3)cc2)n1C	3	9	nt	-4	4
Cc1cc(Br)c(OCc2ccc(C(=O)N/N=C3\CC(=O)CC(C)(C)C3)cc2)c(Br)c1	2	8	91*	-2	3
CCOc1ccc(N/C=C/C(=O)c2ccccc2)c([N+](=O)[O-])c1	-7	7	87*	-3	-4
COc1ccc(-n2c(=O)/c(=C\c3cccs3)s/c2=C(/C#N)C(=O)N2CCN(C)CC2)cc1	-1	7	90*	-2	5
Cc1[nH]c(C)c2c(=O)n(Cc3ccc(Cl)cc3)ncc12	-1	-3	20	8	-3
COc1ccc(NC2CCCN(C(=O)c3ccc4[nH]c(C)c(C)c4c3)C2)cc1OC (stereo unspecified)	0	-4	nt	-2	3
COc1ccccc1Nc1nc(N)nc(CN2CCN(c3ccccc3F)CC2)n1	0	-2	83*	1	13
CCCCCCn1c(SCC(=O)Nc2cc(C)on2)nc2ccccc2c1=O	5	10	75*	-1	-8
COc1ccc(OCC(=O)Nc2ccccc2O)cc1	4	1	25	7	0
CC1(C)CC(NC(=O)C2CCC(=O)N(Cc3ccccc3F)C2)CC(C)(C)C1 (stereo unspecified)	6	nt	nt	0	-7
CC(C)c1ccc(Nc2nc(Cl)nc(NCc3ccco3)n2)cc1	1	-2	79*	3	8
O=C(OCc1csc(Nc2ccccc2)n1)c1ccc(Cl)cc1	-1	22	74*	-2	10
COc1ccc(/C=C(/C(=O)Nc2ccccc2C(=O)NC(C)C)c2ccccc2)cc1	0	-2	74*	1	2
CCCN(CCC)S(=O)(=O)c1ccc(C(=O)Nc2nnc(-c3cccc(OC)c3)o2)cc1	5	13	92*	4	-1
Cc1ccc(NC(=O)CSc2nc3ccc(Nc4nc(N5CCOCC5)nc(N5CCOCC5)n4)cc3s2)cc1	4	-1	nt	78*	20
COc1ccc(/C=N/NC(=O)CCCOc2ccc(Cl)cc2Cl)cc1	-1	1	85*	0	-6
O=C1CC(O)(C(F)F)Oc2ccc3ccccc3c21 (stereo unspecified)	-2	-10	37	-2	8
CN1CCN(Cc2c(O)ccc3occ(C(=O)c4ccccc4)c23)CC1	3	1	21	2	3
Cc1cc(N2C3CCC2CC(O)(c2ccc(F)cc2)C3)nc(-c2ccccc2)n1 (stereo unspecified)	1	21	72*	-1	-11
Cc1cc(-c2csc(N)n2)c(C)n1CCC(C)C	-4	-3	79*	2	9
CCOC(=O)c1sc2nc(NC(=O)C(C)(C)C)sc2c1C	12	15	77*	8	-2
CC(C(=O)OCC(=O)Nc1cccc(S(=O)(=O)N(C)C)c1)N1C(=O)c2ccccc2C1=O (stereo unspecified)	-1	15	12	-3	7
CCc1cc2c3c(c1)C1(C(=O)N3C(C)(C)CC2C)C(C#N)=C(N)N2C(=C1C#N)Nc1ccccc12 (stereo unspecified)	4	-9	39	0	-11
CCn1ncc(Br)c1C(=O)Nc1nccs1	-2	6	77*	-4	5
SMILES	CHOP UPR activ	VLA-4 inh	CHOP inhibitor	UPR XBP1 act	B2AR ag
COCCn1c(C2CCCCC2)nc2sc3ccccc3c(=O)c2c1=O	-1	2	92*	-1	-15
O=C(O)c1cc(N/N=C/c2ccc3c(c2)OCCO3)ccc1Cl	nt	11	72*	nt	-4
CC(C)OC(=O)c1cccnc1N1CCN(c2ccc(F)cc2)CC1	-4	-8	78*	3	0
NC(=O)N/N=C/c1cn(-c2ccccc2)nc1-c1ccccc1	5	-18	-23	3	10
N#CC1=C(SCC(=O)NC2CC2)NC(=O)C(C#N)C12CCCCC2 (stereo unspecified)	0	-2	-11	-2	1
N#Cc1c(N)nc2c(c1-c1ccc(Br)s1)CCCC2	-1	3	21	-1	5
Cc1cc(C)cc(NC(=O)COC(=O)CCC2CCCC2)c1	1	6	nt	0	15
Cc1cnn(-c2nc(-c3cccs3)cc(C(F)(F)F)n2)c1	0	-8	-3	2	-20
O=C1c2ccccc2-c2n[nH]c(=O)c3ccc(N4CCCCC4)c1c23	0	-5	79*	8	11
Cc1cccc2sc(N(CCN(C)C)C(=O)c3cc(Cl)sc3Cl)nc12	2	3	72*	2	-4
Cc1ccc2cc(CN(Cc3ccc(F)cc3)Cc3nnnn3C3CCCC3)c(=O)[nH]c2c1	-1	-7	84*	-3	-10
Cc1nc(Nc2ccccc2)sc1-c1ccccc1	7	nt	70*	0	-5
Cn1c(SCC(=O)c2ccc3c(c2)NC(=O)CO3)nc2ccccc21	2	-7	86*	1	-9
Cc1noc(C)c1COc1ccccc1C(=O)N(C)Cc1ccc(C(C)(C)C)cc1	0	38	nt	0	-3
Cc1ccc(S(=O)(=O)Nc2ccc3c(c2)C(=O)N([C@H](C)CO)C[C@H](C)[C@@H](CN(C)C(=O)Nc2ccc(C(F)(F)F)cc2)O3)cc1	1	24	nt	-4	9
CCOc1ccc(NC(=O)CN(C)C(=O)Cn2c(=O)oc3ccccc32)cc1OCC	-1	6	nt	-1	-5
O=C(NCc1ccccc1Cl)c1ccc(CS(=O)Cc2ccc(Cl)cc2)o1 (stereo unspecified)	5	10	nt	-11	-3
O=C(Nc1ccc2c(c1)CN(Cc1ccccc1O)CC2)C1CCCO1 (stereo unspecified)	3	-111	nt	-2	-6
O=C(c1ccc(F)cc1)N1CCCCC(S(=O)(=O)c2ccccc2)C1=O (stereo unspecified)	0	0	6	-2	-4
CCOC(=O)C(=CNc1cc(C)ccc1C)C(=O)OCC	4	1	88*	1	-6
CCN(CC)C(=O)N1c2ccccc2CC(N(CC)CC)c2ccccc21 (stereo unspecified)	0	12	85*	-3	8
Oc1ccccc1Oc1ncc(Br)c(N2CCOCC2)n1	-4	8	31	1	1

Compound activity deposited in PubChem BioAssay by several laboratories.
